Experimental data taken from ChEMBL document CHEMBL5550195, “Synthesis and in vitro evaluation of novel amino-phenylmethylene-imidazolone 5-HT2A receptor antagonists” (RSC Med Chem, 2024).
Activity calls are given as the source filed them. The rule behind the calls is not given here.

Assays:
[1] = target: T1, 5-hydroxytryptamine receptor 2A (Homo sapiens, UniProt P28223); assay: Antagonist activity at 5-HT2A receptor (unknown origin) assessed as inhibition of 5-HT stimulated IP1 production incubated for 1 hr by HTRF method; assay type: functional
Method in brief: (§1)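 IP-One HTRF immunoassay for 5-HT2A Gαq signalling. Cells were seeded at 7,500 per well and given varying doses of compound. The agonist-mode reference was serotonin and the antagonist-mode reference was methiothepin. Incubation was 1 h at 37 °C, then lysis with d2-labelled IP1 and terbium cryptate anti-IP1 antibody for 1 h at room temperature. Fluorescence was read at 615/665 nm. IP1 was quantified against a 9-point standard curve, 4-fold from 7,700 nM, run in duplicate. Values came from log(inhibitor) vs response, variable-slope fit.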

[2] = target: T1, 5-hydroxytryptamine receptor 2A; assay: Displacement of [3H] Ketanserin from 5HT2A receptor (unknown origin) at 10 uM incubated for 0.5 hrs by microbeta2 plate reader assay relative to control; conditions: for inhibition: filed as antagonist
Method in brief: (§2)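 Filtration binding on 5-HT2A membranes. Serially diluted compound, with ketanserin as reference, was mixed with membrane and [3H]ketanserin, with separate nonspecific-binding wells, and shaken at 300 rpm. Mixtures were filtered through PEI-soaked GF filter plates and washed 4× with cold buffer. Filters were dried 1 h at 50 °C and bound 3H was counted by scintillation. IC50 came from dose-response fits and Ki was also reported; the top dose was 10000 nM.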

[3] = target: T1, 5-hydroxytryptamine receptor 2A; assay: Agonist activity at 5-HT2A receptor (unknown origin) assessed as IP1 accumulation at 0.0004 to 10 uM incubated for 1 hr by HTRF method; assay type: functional; conditions: dose 0.0004-10 µM; method in brief: as §1
[4] = target: T1, 5-hydroxytryptamine receptor 2A; assay: Displacement of [3H] Ketanserin from 5HT2A receptor (unknown origin) incubated for 0.5 hrs by microbeta2 plate reader assay; method in brief: as §2
[5] = Kinetic solubility of compound in PBS at pH 7.4 incubated for 2 hrs in shaker by LC-MS/MS analysis; assay type: physicochemical; conditions: read-out: Kinetic_solubility
Method in brief: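 Compound from 10 mM DMSO stock was added in duplicate to pH 7.4 PBS, 30 µL into 970 µL, and stirred/shaken at 1100 rpm for 2 h at room temperature. The mixture was vacuum filtered and the filtrate diluted in methanol/DMSO. Quantification was by LC-MS/MS (positive ESI, MRM) against 3 µM standards, with progesterone as positive control. The assay upper limit was 300 µM.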

[6] = target: T1, 5-hydroxytryptamine receptor 2A; assay: Antagonist activity at 5-HT2A receptor (unknown origin) assessed as inhibition of 5-HT stimulated IP1 production at 10 uM incubated for 1 hr by HTRF method relative to control; assay type: functional; design: scale not given: the % may be the effect or the level left; conditions: filed as antagonist; method in brief: as §1

T1 sequence (P28223 whole entry): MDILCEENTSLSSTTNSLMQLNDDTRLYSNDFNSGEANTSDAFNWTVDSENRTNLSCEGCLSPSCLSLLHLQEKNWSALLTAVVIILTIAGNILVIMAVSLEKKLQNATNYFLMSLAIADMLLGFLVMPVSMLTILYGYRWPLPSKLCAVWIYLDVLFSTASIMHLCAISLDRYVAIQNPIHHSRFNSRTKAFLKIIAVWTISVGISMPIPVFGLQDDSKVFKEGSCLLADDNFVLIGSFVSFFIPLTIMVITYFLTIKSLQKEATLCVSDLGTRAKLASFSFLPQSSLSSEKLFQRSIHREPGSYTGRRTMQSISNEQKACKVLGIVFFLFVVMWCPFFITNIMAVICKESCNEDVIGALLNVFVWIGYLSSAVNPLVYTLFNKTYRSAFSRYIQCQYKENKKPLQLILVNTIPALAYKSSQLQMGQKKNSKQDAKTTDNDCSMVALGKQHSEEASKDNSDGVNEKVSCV

Structure (SMILES) | IC50 [1] [nM] | inhibition [2] [%] | Activity [3] | Ki [4] [nM] | solubility kinetic at 2 h [5] [µM] | Activity [6] [%] | Activity [2]
COc1ccc(OC)c(/C=C2\N=C(N)NC2=O)c1.Cl | 887 | 95 | inactive | 233 | ≥ 20 | 93 | –
COc1cc(/C=C2\N=C(N)NC2=O)cc(OC)c1OC.Cl | – | – | – | – | ≥ 20 | – | inactive
COc1ccc(OC)c(/C=C2\C(=O)N=C(N)N2C)c1.Cl | – | – | – | > 3880 | ≥ 20 | – | –
COc1cc(/C=C2\N=C(N)NC2=O)c(OC)cc1Br.Cl | 58 | 97 | inactive | 19 | ≥ 20 | 100 | –
COc1cc(/C=C2\C(=O)N=C(N)N2C)cc(OC)c1OC.Cl | – | – | – | – | ≥ 20 | – | inactive
COc1cc(/C=C2\C(=O)N(C)C(=N)N2C)cc(OC)c1OC.Cl | – | – | – | – | ≥ 20 | – | inactive
COc1cc(/C=C2\C(=O)N=C(N)N2C)c(OC)cc1Br.Cl | – | – | – | – | ≥ 20 | – | –
